How the values were obtained:
[1] = Cmax in Sprague-Dawley rat at 1 mg/kg, iv or 2 mg/kg, po; type: ADME, organism-based; conditions: in vivo
Summary of the method: (§1)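 Single iv dose of 1 mg/kg or oral dose of 2 mg/kg, given in water. Plasma clearance and half-life come from dosing; Cmax is the peak plasma level after oral dosing. Oral bioavailability was derived from the po versus iv data.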

[2] = Plasma clearance in Sprague-Dawley rat at 1 mg/kg, iv or 2 mg/kg, po; type: ADME, organism-based; summary of the method: as §1
[3] = Bioavailability in Sprague-Dawley rat at 2 mg/kg, po; type: ADME, organism-based; conditions: in vivo; summary of the method: as §1
[4] = Half life in Sprague-Dawley rat at 1 mg/kg, iv or 2 mg/kg, po; type: ADME, organism-based; conditions: in vivo; summary of the method: as §1
[5] = Half life in monkey at 1 mg/kg, iv or 2 mg/kg, po; type: ADME, organism-based, Macaca mulatta; conditions: rhesus monkey, in vivo; summary of the method: as §1
[6] = Plasma clearance in monkey at 1 mg/kg, iv or 2 mg/kg, po; type: ADME, organism-based, Macaca mulatta; conditions: rhesus monkey; summary of the method: as §1
[7] = Cmax in monkey at 1 mg/kg, iv or 2 mg/kg, po; type: ADME, organism-based, Macaca mulatta; conditions: rhesus monkey, in vivo; summary of the method: as §1
[8] = Plasma clearance in dog at 1 mg/kg, iv or 2 mg/kg, po; type: ADME, organism-based, Canis lupus familiaris; summary of the method: as §1
[9] = Bioavailability in dog at 2 mg/kg, po; type: ADME, organism-based, Canis lupus familiaris; conditions: in vivo; summary of the method: as §1
[10] = Cmax in dog at 1 mg/kg, iv or 2 mg/kg, po; type: ADME, organism-based, Canis lupus familiaris; conditions: in vivo; summary of the method: as §1
[11] = Bioavailability in monkey at 2 mg/kg, po; type: ADME, organism-based, Macaca mulatta; conditions: rhesus monkey, in vivo; summary of the method: as §1
[12] = (§2) Half life in dog at 1 mg/kg, iv or 2 mg/kg, po; type: ADME, organism-based, Canis lupus familiaris; conditions: in vivo; summary of the method: as §1
[13] = molecular target: Dipeptidyl peptidase 2 (Homo sapiens, UniProt Q9UHL4); assay: Inhibition of QPP
[14] = molecular target: Dipeptidyl peptidase 8 (Homo sapiens, UniProt Q6V1X1); assay: Inhibition of DPP8
[15] = molecular target: Dipeptidyl peptidase 4 (Homo sapiens, UniProt P27487); assay: Inhibition of DPP4
[16] = tested on: Canis familiaris; assay: as §2; type: ADME, organism-based, Canis lupus familiaris; conditions: in vivo; summary of the method: as §1

Chain of Dipeptidyl peptidase 4 (P27487 whole entry): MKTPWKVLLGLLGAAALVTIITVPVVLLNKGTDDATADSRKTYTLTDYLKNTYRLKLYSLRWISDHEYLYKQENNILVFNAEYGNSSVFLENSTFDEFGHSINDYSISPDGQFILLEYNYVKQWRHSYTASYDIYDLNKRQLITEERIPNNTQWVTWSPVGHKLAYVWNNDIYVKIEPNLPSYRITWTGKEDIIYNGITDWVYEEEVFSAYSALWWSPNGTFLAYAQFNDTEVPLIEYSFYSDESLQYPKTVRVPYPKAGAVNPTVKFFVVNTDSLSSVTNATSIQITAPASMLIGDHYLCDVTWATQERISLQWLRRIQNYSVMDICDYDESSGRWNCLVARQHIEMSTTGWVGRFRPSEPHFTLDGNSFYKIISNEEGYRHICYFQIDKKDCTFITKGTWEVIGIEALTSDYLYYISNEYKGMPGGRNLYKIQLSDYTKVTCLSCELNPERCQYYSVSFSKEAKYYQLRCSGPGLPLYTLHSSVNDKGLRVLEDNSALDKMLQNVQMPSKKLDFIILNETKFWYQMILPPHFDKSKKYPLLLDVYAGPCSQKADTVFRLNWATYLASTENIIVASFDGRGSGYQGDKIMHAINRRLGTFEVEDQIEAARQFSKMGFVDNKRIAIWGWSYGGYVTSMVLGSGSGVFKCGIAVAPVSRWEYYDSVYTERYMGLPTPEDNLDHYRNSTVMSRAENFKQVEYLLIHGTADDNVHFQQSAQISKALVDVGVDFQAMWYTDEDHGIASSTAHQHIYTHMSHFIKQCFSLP
Chain of Dipeptidyl peptidase 8 (Q6V1X1 whole entry): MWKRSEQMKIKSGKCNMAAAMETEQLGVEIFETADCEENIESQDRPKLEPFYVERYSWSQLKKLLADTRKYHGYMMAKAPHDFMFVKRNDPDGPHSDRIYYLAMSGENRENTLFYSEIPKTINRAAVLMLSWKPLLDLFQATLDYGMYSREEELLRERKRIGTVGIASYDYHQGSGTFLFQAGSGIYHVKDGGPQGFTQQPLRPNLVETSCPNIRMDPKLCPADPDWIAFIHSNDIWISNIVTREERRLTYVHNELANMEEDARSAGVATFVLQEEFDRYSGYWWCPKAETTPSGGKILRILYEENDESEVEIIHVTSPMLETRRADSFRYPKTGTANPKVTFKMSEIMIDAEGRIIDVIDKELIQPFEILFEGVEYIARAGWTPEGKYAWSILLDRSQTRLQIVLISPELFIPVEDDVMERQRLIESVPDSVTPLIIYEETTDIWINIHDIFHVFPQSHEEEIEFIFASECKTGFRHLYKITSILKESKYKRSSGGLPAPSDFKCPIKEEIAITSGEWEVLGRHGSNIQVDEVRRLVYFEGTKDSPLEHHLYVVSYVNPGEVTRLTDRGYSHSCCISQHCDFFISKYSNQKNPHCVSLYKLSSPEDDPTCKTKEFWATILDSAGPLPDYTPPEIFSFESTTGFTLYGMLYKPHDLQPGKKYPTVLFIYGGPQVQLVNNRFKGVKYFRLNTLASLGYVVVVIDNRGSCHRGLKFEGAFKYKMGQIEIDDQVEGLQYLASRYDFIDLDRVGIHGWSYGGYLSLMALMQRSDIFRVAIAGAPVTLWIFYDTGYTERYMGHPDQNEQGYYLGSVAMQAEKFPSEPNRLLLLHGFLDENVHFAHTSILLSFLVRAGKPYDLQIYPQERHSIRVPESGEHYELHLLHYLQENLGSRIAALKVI

Row | SMILES | Cmax [1] [nM] | clearance [2] [mL/min/kg] | bioavailability [3] [%] | half-life [4] [h] | IC50 [13] [µM] | also measured
1 | C[C@@H]1CCN(C(=O)C[C@H](N)Cc2cc(F)c(F)cc2F)[C@H](Cc2ccccn2)C(=O)N1 | 10 | 97 | 8.1 | 2 |  | 
2 | C[C@H]1CNC(=O)[C@@H](C)N(C(=O)C[C@H](N)Cc2cc(F)c(F)cc2F)C1 | 140 | 92.8 | 49 | 1.5 |  | half-life [5]: 4.4 h; clearance [6]: 39.4 mL/min/kg; Cmax [7]: 290 nM; clearance [8]: 8.1 mL/min/kg; bioavailability [9]: 77%; Cmax [10]: 1210 nM; bioavailability [11]: 59%; half-life [12]: 8.1 h
3 | C[C@@H]1C(=O)N(C2CC2)CCCN1C(=O)C[C@H](N)Cc1cc(F)ccc1F | 50 | 132 | 19 | 1.6 | > 100 | 
4 | CC1CCNC(=O)CN1C(=O)C[C@H](N)Cc1cc(F)c(F)cc1F (stereo in doubt; 13b) |  |  |  |  | > 100 | IC50 [14]: > 100 µM; IC50 [15]: 1.05 µM
5 | C[C@@H]1C(=O)N(CC(=O)O)CCCN1C(=O)C[C@H](N)Cc1cc(F)ccc1F |  |  |  |  | > 100 | IC50 [14]: > 100 µM; IC50 [15]: 0.0699 µM
6 | N[C@@H](CC(=O)N1CCCNC(=O)C1)Cc1cc(F)c(F)cc1F |  |  |  |  | > 100 | 
7 | C[C@@H]1C(=O)N(C)CCCN1C(=O)C[C@H](N)Cc1cc(F)c(F)cc1F | 130 | 113 | 29 | 1.3 | > 100 | 
8 | CC1CCNC(=O)CN1C(=O)C[C@H](N)Cc1cc(F)c(F)cc1F (stereo in doubt; 13a) |  |  |  |  | 44 | IC50 [14]: > 100 µM; IC50 [15]: 0.765 µM
9 | C[C@@H]1CCN(C(=O)C[C@H](N)Cc2cc(F)c(F)cc2F)[C@H](C)C(=O)N1 | 170 | 87 | 64 | 1.5 |  | half-life [5]: 4.7 h; clearance [6]: 42.3 mL/min/kg; Cmax [7]: 430 nM; clearance [8]: 8.5 mL/min/kg; bioavailability [9]: 88%; Cmax [10]: 1290 nM; bioavailability [11]: 71%; t1/2 [16]: 7.2 h
10 | CC1C(=O)NCCCN1C(=O)C[C@H](N)Cc1cc(F)ccc1F (some centres undefined) |  |  |  |  | > 100 | 
11 | COC(=O)CN1CCCN(C(=O)C[C@H](N)Cc2cc(F)ccc2F)[C@H](C)C1=O |  |  |  |  | > 100 | IC50 [15]: 0.0116 µM
12 | C[C@@H]1C(=O)N2CCC[C@@H]2CCN1C(=O)C[C@H](N)Cc1cc(F)c(F)cc1F | 40 | 152 | 21 | 1.4 |  | 
13 | C[C@@H]1C(=O)N(CC(F)(F)F)CCCN1C(=O)C[C@H](N)Cc1cc(F)c(F)cc1F | 80 | 82 | 23 | 1.7 |  | 
14 | CCN1CCCN(C(=O)C[C@H](N)Cc2cc(F)ccc2F)[C@H](C)C1=O | 30 | 152 | 7.4 | 0.8 | > 100 | 
15 | C[C@@H]1C(=O)N(C2CC2)CCCN1C(=O)C[C@H](N)Cc1cc(F)c(F)cc1F | 570 | 51 | 45 | 4.3 |  | 
16 | N[C@@H](CC(=O)N1CCCNC(=O)C1CC(F)(F)F)Cc1cc(F)c(F)cc1F (some centres undefined) | 90 | 94 | 36 | 2 |  | 
17 | C[C@@H]1C(=O)N[C@H](C(F)(F)F)CCN1C(=O)C[C@H](N)Cc1cc(F)c(F)cc1F |  |  |  |  | > 100 | IC50 [15]: 0.139 µM
